According to ChEMBL document CHEMBL2158000 (Bioorg Med Chem Lett, 2012):

Key:
[1] = molecular target: T1, Amine oxidase [flavin-containing] B (Homo sapiens, UniProt P27338); test: Inhibition of human recombinant MAOB using kynuramine as substrate assessed as formation of 4-hydroxyquinoline after 20 mins by fluorescence spectrophotometry
T1 sequence (P27338 whole entry): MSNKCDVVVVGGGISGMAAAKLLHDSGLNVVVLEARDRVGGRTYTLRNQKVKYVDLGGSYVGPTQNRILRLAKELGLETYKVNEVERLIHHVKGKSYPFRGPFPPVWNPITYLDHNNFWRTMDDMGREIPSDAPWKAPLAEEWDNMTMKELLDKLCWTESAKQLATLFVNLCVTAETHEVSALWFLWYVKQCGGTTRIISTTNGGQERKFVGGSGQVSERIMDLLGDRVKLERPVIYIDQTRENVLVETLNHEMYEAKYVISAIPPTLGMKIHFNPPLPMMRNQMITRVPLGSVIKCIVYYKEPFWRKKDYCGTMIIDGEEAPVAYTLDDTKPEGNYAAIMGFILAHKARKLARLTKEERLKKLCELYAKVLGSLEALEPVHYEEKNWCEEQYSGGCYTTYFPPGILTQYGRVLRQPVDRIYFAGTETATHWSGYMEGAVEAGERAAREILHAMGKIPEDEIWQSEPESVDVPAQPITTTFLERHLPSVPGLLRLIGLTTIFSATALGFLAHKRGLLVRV

Homo sapiens = species: Homo sapiens; test: Selectivity index, ratio of IC50 for human recombinant MAOA to IC50 for human recombinant MAOB
[2] = molecular target: T2, Amine oxidase [flavin-containing] A (Homo sapiens, UniProt P21397); test: Inhibition of human recombinant MAOA using kynuramine as substrate assessed as formation of 4-hydroxyquinoline after 20 mins by fluorescence spectrophotometry
T2 sequence (P21397 whole entry): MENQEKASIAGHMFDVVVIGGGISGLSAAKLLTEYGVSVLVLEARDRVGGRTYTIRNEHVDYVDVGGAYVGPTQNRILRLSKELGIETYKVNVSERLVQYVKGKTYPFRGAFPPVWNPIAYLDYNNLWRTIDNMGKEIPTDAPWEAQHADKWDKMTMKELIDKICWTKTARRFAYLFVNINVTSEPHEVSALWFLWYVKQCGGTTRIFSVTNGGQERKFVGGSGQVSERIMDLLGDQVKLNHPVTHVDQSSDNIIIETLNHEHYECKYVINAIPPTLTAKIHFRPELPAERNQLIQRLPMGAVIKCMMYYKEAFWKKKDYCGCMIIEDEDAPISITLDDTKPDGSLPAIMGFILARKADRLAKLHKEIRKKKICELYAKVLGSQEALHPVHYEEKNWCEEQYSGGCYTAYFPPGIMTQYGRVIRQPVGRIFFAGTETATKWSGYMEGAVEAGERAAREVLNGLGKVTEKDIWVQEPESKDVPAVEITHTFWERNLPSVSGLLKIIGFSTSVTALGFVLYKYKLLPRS

[3] = molecular target: T1, Amine oxidase [flavin-containing] B; test: Reversible inhibition of human recombinant MAOB using kynuramine as substrate assessed as residual activity at 100 times IC50 preincubated for 30 mins followed by 100 fold dilution measured after 20 mins by fluorescence spectrophotometry relative to control
Outline: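 MAO-B was preincubated with inhibitor at 10× and 100× IC50 for 30 min, then diluted to 0.1× and 1× IC50. Residual activity was measured by fluorometry of 4-hydroxyquinoline from kynuramine and expressed as % of control. Irreversible reference inhibitor was at 10× IC50, diluted to 0.1× IC50.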

With `COc1ccc(CSc2ccc3c(c2)C(=O)NC3=O)cc1` the IC50 [1] was 20 nM, the Ratio IC50 (Homo sapiens) was 82 and the IC50 [2] was 1630 nM.
Compound `O=C1NC(=O)c2cc(SC3CCCCC3)ccc21` has an IC50 [1] of 179 nM, a Ratio IC50 (Homo sapiens) of 5.8 and an IC50 [2] of 1030 nM.
With `O=C1NC(=O)c2cc(SCc3ccc(Br)cc3)ccc21` the IC50 [1] was 7.4 nM, the Ratio IC50 (Homo sapiens) was 37 and the IC50 [2] was 273 nM.
In the case of `O=C1NC(=O)c2cc(Sc3ccccc3)ccc21`, the IC50 [1] is reported as 986 nM, the Ratio IC50 (Homo sapiens) is reported as 8.1 and the IC50 [2] is reported as 8030 nM.
With `O=C1NC(=O)c2cc(Sc3ccc(Cl)cc3)ccc21` the IC50 [1] was 457 nM, the Ratio IC50 (Homo sapiens) was 3.7 and the IC50 [2] was 1680 nM.
In the case of `O=C1NC(=O)c2cc(SCc3ccccc3)ccc21`, the Activity [3] is reported as 28%, the IC50 [1] is reported as 4.5 nM and the Ratio IC50 (Homo sapiens) is reported as 427. It also gave an IC50 [2] of 1920 nM.
Compound `O=C1NC(=O)c2cc(SCc3ccc(Cl)cc3)ccc21` has an IC50 [1] of 5.6 nM, a Ratio IC50 (Homo sapiens) of 90 and an IC50 [2] of 506 nM.
For `CC(C)CCSc1ccc2c(c1)C(=O)NC2=O`, the IC50 [1] was 15 nM, the Ratio IC50 (Homo sapiens) was 26 and the IC50 [2] was 380 nM.
`O=C1NC(=O)c2cc(SCc3ccc(F)cc3)ccc21` showed an IC50 [1] of 6.8 nM, a Ratio IC50 (Homo sapiens) of 141 and an IC50 [2] of 958 nM.
`O=C1NC(=O)c2cc(SCCc3ccccc3)ccc21` showed an IC50 [1] of 30 nM, a Ratio IC50 (Homo sapiens) of 76 and an IC50 [2] of 2270 nM.
Work on `O=C1NC(=O)c2cc(Sc3ccc(Br)cc3)ccc21` yielded an IC50 [1] of 364 nM, a Ratio IC50 (Homo sapiens) of 2.8 and an IC50 [2] of 1010 nM.
